Measured values: ChEMBL document CHEMBL1926658, “The design, synthesis and biological evaluations of C-6 or C-7 substituted 2-hydroxyisoquinoline-1,3-diones as inhibitors of hepatitis C virus” (Bioorg Med Chem, 2012)

Assays:
[1] = Cytotoxicity against human HuH7 cells infected with HCV1b assessed as cell viability at 10 uM after 3 days by MTS assay; assay type: cell-based, Huh-7; conditions: read-out: Activity
Method in brief: (§1)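 Replicon cells (Huh-7/HCV1b-Rluc) seeded at 6 × 10³/well minus G418, then exposed next day to compound in DMSO for three days at 37 °C/5% CO₂. Viability read with MTS reagent (CellTiter 96 AQueous One) by absorbance at […]. CC₅₀ taken as concentration reducing proliferation by 50%, fitted from eight serial dilutions against vehicle-treated cells.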

Hepatitis C virus [2] = assay: Antiviral activity against HCV genotype 1b infected in human HuH7 cells assessed as reduction in luciferase activity at 10 uM after 3 days; assay type: functional, Hepacivirus hominis, Huh-7; parameters: scale not given: the % may be the effect or the level left
Method in brief: (§2)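 Huh-7/HCV1b-Rluc genotype 1b replicon cells plated at 6 × 10³/well without G418; next day compound in DMSO added, 37 °C/5% CO₂ for 3 days. Live-cell renilla luciferase substrate (1:1000) added, luminescence read immediately. Triplicates, ≥2 independent runs. Single-point tests at 10 µM with ribavirin (10 µM) and 2'-C-methyl adenosine (500 nM) controls; EC₅₀ from eight serial dilutions versus vehicle.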

Hepatitis C virus [3] = assay: Inhibition of recombinant HCV genotype 1b NS5B polymerase activity after 3 hrs by scintillation proximity assay; parameters: species or system Hepatitis C virus subtype 1b
Method in brief: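 Started with 450 nM oligo-U12 primer, 30 nM UTP, 75 nM poly(A) template and ³H-UTP; 3 h at room temperature, scintillation proximity read-out. Duplicates, ≥2 repeats; IC₅₀ from eight serial dilutions.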

[4] = Inhibition of HCV NS5b RNA-dependent RNA polymerase; parameters: species or system Hepacivirus hominis
[5] = Therapeutic index, ratio of CC50 for human HuH7 cells infected with HCV1b to EC50 for HCV genotype 1b; assay type: cell-based, Huh-7; conditions: read-out: Ratio CC50/EC50
Method in brief: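 Index computed as CC₅₀/EC₅₀, both values from 3-day assays in Huh-7/HCV1b-Rluc replicon cells: EC₅₀ from renilla luciferase signal, CC₅₀ from MTS absorbance at 450 nm, each fitted from eight serial dilutions against vehicle.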

[6] = Cytotoxicity against human HuH7 cells infected with HCV1b after 3 days by MTS assay; assay type: cell-based, Huh-7; method in brief: as §1
Hepatitis C virus [7] = assay: Antiviral activity against HCV genotype 1b infected in human HuH7 cells after 3 days by renilla luciferase reporter assay; assay type: functional, organism-based, Hepacivirus hominis; conditions: Huh-7, 72 h; method in brief: as §2

O=C1Cc2cc(-c3ccc4c(c3)OCO4)ccc2C(=O)N1O gave a viability at 72 h, 10 µM [1] of 79% and an Activity (Hepatitis C virus [2]) of 28%.
With N#Cc1cc(COc2cccc(C(=O)/C=C(\O)C(=O)O)c2)c(Cl)cc1Cl the IC50 (Hepatitis C virus [3]) was 0.015 µM and the IC50 [4] was 0.045 µM.
With C[C@@]1(O)[C@H](O)[C@@H](CO)O[C@H]1n1cnc2c(N)ncnc21 the selectivity ratio [5] was 270 and the CC50 at 72 h [6] was 55 µM.
O=C1Cc2cc(-c3ccoc3)ccc2C(=O)N1O showed an IC50 (Hepatitis C virus [3]) of 11 µM, a viability at 72 h, 10 µM [1] of 52% and an Activity (Hepatitis C virus [2]) of 100%.
For O=C1Cc2cc(-c3ccc(F)c(F)c3)ccc2C(=O)N1O, the viability at 72 h, 10 µM [1] was 34% and the Activity (Hepatitis C virus [2]) was 78%.
Work on O=C1Cc2ccc(-c3ccc(F)c(F)c3)cc2C(=O)N1O yielded a viability at 72 h, 10 µM [1] of 33% and an Activity (Hepatitis C virus [2]) of 100%.
O=C1Cc2cc(-c3csc4ccccc34)ccc2C(=O)N1O gave a viability at 72 h, 10 µM [1] of 34% and an Activity (Hepatitis C virus [2]) of 95%.
Work on O=C1Cc2cc(-c3cccs3)ccc2C(=O)N1O yielded a selectivity ratio [5] of 11, a CC50 at 72 h [6] of 18 µM and an IC50 (Hepatitis C virus [3]) of 7.3 µM. For the same molecule, the viability at 72 h, 10 µM [1] was 100%, the EC50 (Hepatitis C virus [7]) was 1.7 µM and the Activity (Hepatitis C virus [2]) was 93%.
Work on O=C1Cc2cc(-c3cc4ccccc4o3)ccc2C(=O)N1O yielded a viability at 72 h, 10 µM [1] of 46% and an Activity (Hepatitis C virus [2]) of 73%.
O=C1Cc2cc(-c3cccc4c3sc3ccccc34)ccc2C(=O)N1O gave a viability at 72 h, 10 µM [1] of 32% and an Activity (Hepatitis C virus [2]) of 95%.
Work on COc1cccc(-c2ccc3c(c2)C(=O)N(O)C(=O)C3)c1 yielded a viability at 72 h, 10 µM [1] of 37% and an Activity (Hepatitis C virus [2]) of 54%.
For Cc1ccc(-c2ccc3c(c2)CC(=O)N(O)C3=O)o1, the selectivity ratio [5] was 2.6, the CC50 at 72 h [6] was 11 µM and the IC50 (Hepatitis C virus [3]) was 18 µM. The viability at 72 h, 10 µM [1] was 87%, the EC50 (Hepatitis C virus [7]) was 4.3 µM and the Activity (Hepatitis C virus [2]) was 76%.
O=C1Cc2cc(-c3ccc(F)cc3)ccc2C(=O)N1O gave a selectivity ratio [5] of 1.2, a CC50 at 72 h [6] of 11 µM and an IC50 (Hepatitis C virus [3]) of 20 µM. It also gave a viability at 72 h, 10 µM [1] of 90%, an EC50 (Hepatitis C virus [7]) of 9.6 µM and an Activity (Hepatitis C virus [2]) of 73%.
Work on O=C1Cc2cc(-c3cccc4c3oc3ccccc34)ccc2C(=O)N1O yielded a viability at 72 h, 10 µM [1] of 28% and an Activity (Hepatitis C virus [2]) of 98%.
O=C1Cc2ccc(-c3ccc(F)c(Cl)c3)cc2C(=O)N1O showed an IC50 (Hepatitis C virus [3]) of 7.1 µM, a viability at 72 h, 10 µM [1] of 83% and an Activity (Hepatitis C virus [2]) of 30%.
NC(=O)c1ncn([C@@H]2O[C@H](CO)[C@@H](O)[C@H]2O)n1 [RIBAVIRIN] gave a selectivity ratio [5] of 2.3, a CC50 at 72 h [6] of 32 µM and an EC50 (Hepatitis C virus [7]) of 14 µM.
Work on O=C1Cc2ccc(I)cc2C(=O)N1O yielded a selectivity ratio [5] of 6.9, a CC50 at 72 h [6] of 27 µM and an IC50 (Hepatitis C virus [3]) of 15 µM. For the same molecule, the viability at 72 h, 10 µM [1] was 86%, the EC50 (Hepatitis C virus [7]) was 3.9 µM and the Activity (Hepatitis C virus [2]) was 79%.
For O=C1Cc2ccc(-c3cccs3)cc2C(=O)N1O, the viability at 72 h, 10 µM [1] was 21% and the Activity (Hepatitis C virus [2]) was 99%.
Molecule O=C1Cc2ccc(-c3ccco3)cc2C(=O)N1O has an IC50 (Hepatitis C virus [3]) of 18 µM, a viability at 72 h, 10 µM [1] of 21% and an Activity (Hepatitis C virus [2]) of 51%.
For O=C1Cc2cc(-c3ccc(C(F)(F)F)cc3)ccc2C(=O)N1O, the viability at 72 h, 10 µM [1] was 29% and the Activity (Hepatitis C virus [2]) was 93%.
CS(=O)(=O)c1ccc(-c2ccc3c(c2)CC(=O)N(O)C3=O)cc1 gave a viability at 72 h, 10 µM [1] of 100% and an Activity (Hepatitis C virus [2]) of 3%.
With O=C1Cc2cc(-c3ccco3)ccc2C(=O)N1O the selectivity ratio [5] was 6.8, the CC50 at 72 h [6] was 13 µM and the IC50 (Hepatitis C virus [3]) was 1.3 µM. The viability at 72 h, 10 µM [1] was 96%, the EC50 (Hepatitis C virus [7]) was 1.9 µM and the Activity (Hepatitis C virus [2]) was 89%.
O=C1Cc2cc(-c3ccsc3)ccc2C(=O)N1O gave a selectivity ratio [5] of 2.2, a CC50 at 72 h [6] of 98 µM and an IC50 (Hepatitis C virus [3]) of 9 µM. For the same molecule, the viability at 72 h, 10 µM [1] was 100%, the EC50 (Hepatitis C virus [7]) was 44 µM and the Activity (Hepatitis C virus [2]) was 72%.
Molecule O=C1Cc2cc(-c3cccc(-c4ccccc4)c3)ccc2C(=O)N1O has a viability at 72 h, 10 µM [1] of 23% and an Activity (Hepatitis C virus [2]) of 95%.
For O=C1Cc2ccc(-c3cc4ccccc4o3)cc2C(=O)N1O, the viability at 72 h, 10 µM [1] was 33% and the Activity (Hepatitis C virus [2]) was 83%.
